# The campaign covered roughly 97,000 compounds. About 770 (0.79%) were called active. The sample as a whole holds a higher share of actives than the screen did. Unmarked numbers belong to inactive results.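 The calls were made as follows: active = inhibition above the screen-wide mean plus 3 SD (cut at about 35% in these data); inactive = the rest.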
# Target: Protein Rev (Human immunodeficiency virus type 1 group M subtype B (isolate WMJ22)) (UniProt P05866)
# Assay: HIV-1 Rev-RRE binding inhibitors, primary screen, biochemical, FRET, protein-RNA interaction (AID 704);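 also: 0% = median DMSO wells and 100% = median Neomycin B control wells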
# Conditions: Rev peptide-RRE RNA binding, at 8 µM, active compounds read high
# Procedure, shortened: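 System: Cy5-labelled duplex RRE RNA binding fluorescein-labelled HIV Rev peptide; Signal: fluorescein-to-Cy5 FRET, 480 nm excitation; Also added: labelled Rev peptide; Compound: one concentration, 8 µM nominal; Buffer or medium: HEPES pH 7.5 salt buffer with EDTA; Read-out: % inhibition of FRET ratio versus controls; Schedule: 5 min preincubation and 15 min binding, 25 °C.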
# Chain of Protein Rev (Human immunodeficiency virus type 1 group M subtype B (isolate WMJ22)) (P05866 whole entry, looked up): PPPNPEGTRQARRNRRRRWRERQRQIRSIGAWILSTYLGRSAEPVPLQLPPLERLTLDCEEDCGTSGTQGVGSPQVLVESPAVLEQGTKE
row,SMILES,inhibition
1,COC(=O)c1sccc1-n1cccc1C(=O)C(=O)N1CCCCC1,4.4%
2,COC(=O)C1=C(C)Nc2ncnn2C1c1ccco1 (centres undefined),3.56%
3,Cc1nn(C)c(Oc2ccccc2)c1[N+](=O)[O-],4.97%
4,CCNCCC(=O)N1c2ccccc2Sc2ccc(NC(=O)OCC)cc21,-4.36%
5,CCN(CC)c1ccc2oc(=O)c(C)nc2c1,121% [fluorescence artefact?] (active)
6,CC1CCc2c(c3ccccc3[nH]c2=O)O1 (centres undefined),4.83%
7,O=C(O)c1ccccc1NC(=S)NC(NC(=O)c1ccccc1[N+](=O)[O-])C(Cl)(Cl)Cl (centres undefined),-3.09%
8,CN1OC(COC(=O)c2ccc(Cl)cc2)CC1c1ccccc1 (centres undefined),7.44%
9,O=c1c2ccccc2nc2n1C(CSCc1cccc(C(F)(F)F)c1)CS2 (centres undefined),5.83%
10,CC(=O)Oc1ccc(NC(=O)CCC2CCCCC2)c(C(=O)O)c1,-1.47%
11,O=C(Nc1ccccc1-c1nnn(CC(=O)N2CCCc3ccccc32)n1)c1cccc(Cl)c1,13.6%
12,Cc1cccc(N(C(=O)c2ccc(CN3CCOCC3)o2)C(C(=O)NC2CCCCC2)c2ccc(F)cc2)c1 (centres undefined),0.55%
13,Cc1cccc(-c2nc3c(c(SCC(=O)N4CCOCC4)n2)CCCC3)c1,12.4%
14,CC1CCN(C(=O)CN(c2ccc(Oc3ccccc3)cc2)S(C)(=O)=O)CC1,2.29%
15,CCC(c1nnnn1C(C)(C)C)N(Cc1cc2cccc(C)c2n2nnnc12)C1CCCC1 (centres undefined),7.78%
16,Fc1ccccc1/C=C1\CCCC2=C1Nc1ncnn1C2c1ccccc1F (centres undefined),9.16%
17,CC(=O)c1cc(NC(=O)c2ccccc2)c(=O)oc1/C=C/N(C)C,119% [fluorescence artefact?] (active)
18,COc1cnc(SCc2ccc(Cl)c(Cl)c2)nc1Cl,10%
19,NC1=NC(=O)C2(COC(c3ccccc3Cl)OC2)S1 (centres undefined),1.07%
20,CCCCNC(=O)OC(C)CNC(=O)OC (centres undefined),-1.24%
21,COc1ccc(Nc2nc(=O)[nH]nc2C)cc1,4.41%
22,COc1ccc(CNC(=O)c2c(C)cc(=O)oc2C)cc1OC,10.2%
23,CCOc1ccc(CN(Cc2ccco2)S(=O)(=O)c2ccc(-n3cnnn3)c(OC)c2)cc1,18.6%
24,COc1ccc(CCNC(=S)NC(=O)/C=C/c2ccc(C)cc2)cc1OC,-2.76%

# From PubChem BioAssay AID704 (The Scripps Research Institute Molecular Screening Center, 2007)
